# Results gathered from unrelated publications.
# Lines come from different studies, so protocols differ.
Compound,tested on,assay,system,conditions,measurement,result
C[C@H]1[C@@H](C(=O)NCc2nc(-c3ccc(C#N)cc3)cs2)CCCN1C(=O)[C@H]1CCO1,,metabolic stability,"male Sprague-Dawley rat, liver microsomes",0.5 µM,microsomal CLint,45 µL/min/mg
CCc1cc(=O)oc2cc(OC(CC)C(=O)c3ccccc3)ccc12 (stereo not shown),TZM-bl,"cell growth or viability, resazurin",,,CC50,> 12.5 µM
CCC(CC)COC(=O)[C@H](C)N[P@](=O)(OC[C@H]1O[C@@](C#N)(c2ccc3c(N)ncnn23)[C@H](O)[C@@H]1O)Oc1ccccc1,HEp-2,"cell growth or viability, CCK-8",,5 days,CC50,2.95 µM
O=C(O)COc1cccc(-c2nc(Nc3ccc4[nH]ncc4c3)c3ccccc3n2)c1,"Solute carrier organic anion transporter family member 1B3 (SLCO1B3, Homo sapiens, UniProt Q9NPD5)","transporter uptake, inhibitor",,,IC50,1.55 µM
N#C[C@@]1(c2ccc3c(N)ncnn23)O[C@H](COC(=O)c2ccccc2)[C@@H](O)[C@H]1O,HEp-2,"cell growth or viability, CCK-8",,5 days,CC50,79.2 µM
Nc1ccn([C@@H]2O[C@H](CO)[C@@H](O)C2(F)F)c(=O)n1,MCF7,"cell growth or viability, MTT",,"0.625 µg/mL, 48 h",viability,68.6%
O=C1CCC(N2C(=O)c3cccc(NCCc4cn(Cc5ccc(-c6nc7cc(-c8ccccc8)ccn7c6Nc6ccc(C(=O)O)cc6)cc5)nn4)c3C2=O)C(=O)N1 (stereo not shown),MCF7,cell growth or viability,,72 h,CC50,108 µM
C[C@H]1[C@@H](C(=O)NCc2nc(-c3ccc(C#N)cc3)cs2)CCCN1C(=O)[C@H]1CCC(=O)O1,,metabolic stability,"male Sprague-Dawley rat, liver microsomes",0.5 µM,microsomal CLint,24 µL/min/mg
COc1ccc2c(c1)CN(C(=O)CCN1CCC(Cc3ccccc3)CC1)CC[S@@+]2[O-],,,"male human, plasma","intravenous, 0.15 mg/kg, healthy volunteers",clearance,223 mL/min
CC[C@@H](C)[C@@H](N)C(=O)OC[C@H]1O[C@@](C#N)(c2ccc3c(N)ncnn23)[C@H](O)[C@@H]1O,HEp-2,"cell growth or viability, CCK-8",,5 days,CC50,> 100 µM
COCC(=O)N1CCC[C@H](C(=O)NCc2nc(-c3ccc(C)nc3)cs2)C1,,metabolic stability,"human, liver microsomes",0.5 µM,microsomal CLint,5.1 µL/min/mg
CC(C)[C@@H](N)C(=O)OC[C@H]1O[C@@](C#N)(c2ccc3c(N)ncnn23)[C@H](O)[C@@H]1O,HEp-2,"cell growth or viability, CCK-8",,5 days,CC50,> 100 µM
CC(C)(N)COCC(=O)N1CCC[C@H](C(=O)NCc2nc(-c3ccc(C(F)(F)F)cc3)cs2)C1,,metabolic stability,"male Sprague-Dawley rat, liver microsomes",0.5 µM,microsomal CLint,9.9 µL/min/mg
